The record followed here is ChEMBL document CHEMBL2429851, “New synthesis and tritium labeling of a selective ligand for studying high-affinity γ-hydroxybutyrate (GHB) binding sites” (J Med Chem, 2013).

The subject of data set [1] is MDCK. In words: Apparent permeability from basolateral to apical side in MDCK cells expressing MDR1. In kind it is ADME, cell-based, Canis lupus familiaris. The settings on record: dog.
Data set [2] deals with MDCK. In words: Apparent permeability from apical to basolateral side in MDCK cells expressing MDR1. In kind it is ADME, cell-based, Canis lupus familiaris. The settings on record: dog.
The nature of data set [3]: Ratio of drug level in brain to plasma in C57 mouse at 10 mg/kg, po after 30 mins by LC-MS/MS analysis. In kind it is ADME, organism-based. Further details: dose 10 mg/kg, route oral. The settings on record: read-out: BPR. In a few lines:
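Mice dosed orally at 10 mg/kg, a single acute dose. Brain and plasma sampled 30 minutes after dosing, and the brain-to-plasma concentration ratio calculated.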

Data set [4] can be described thus: (§1) Displacement of [3H]-3-hydroxycyclopent-1-enecarboxylic acid from GHB binding site in Sprague-Dawley rat cerebral cortex after 1 hr by scintillation counting analysis. In kind it is tissue-based. In outline:
(§2)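 Rat cerebrocortical membranes incubated with 10 nM [3H]-ligand and competitor over a concentration range. Conditions follow the earlier [3H]NCS-382 protocol. Non-specific binding defined with 1 mM GHB. IC50 taken from inhibition curves. Each experiment run in triplicate, with three additional repeats.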

Data set [5] in a line: Chemical stability of the compound in Milli-Q water at -30 degC by HPLC analysis. In kind it is physicochemical. Conditions: buffer. In outline:
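HPLC purity tracking (area%, 245 nm) of the compound dissolved at 2 mg/mL in MilliQ water (pH 3.5). Stored at −30±2°C and also at room temperature, sampled over time (days to over a year).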

Data set [6] is described as follows: Displacement of [3H]NCS-382 from GHB binding site in Sprague-Dawley rat brain synaptic membranes after 1 hr by scintillation counting analysis. In kind it is cell membranes, Membrane.
For data set [7], the species on record is Rattus norvegicus. The description is as §1. In kind it is tissue-based. In a few lines:
as §2

Data set [8] is described as follows: Radiochemical stability of the compound in aqueous solution of gentisic acid by HPLC analysis. In kind it is physicochemical. The settings on record: buffer. In outline: (§3)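 [3H]-labelled compound tested for protection against radiolysis in four formulations, including ethanol and aqueous gentisic acid (50 mM), at 1 mCi/mL. Stability followed by HPLC (area%, 245 nm).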

A short description of data set [9]: Radiochemical stability of the compound in ethanol at 1 mCi/mL by HPLC analysis. In kind it is physicochemical. In a few lines: as §3
Data set [10] is filed under the species Rattus norvegicus. The settings on record: Sprague-Dawley, Cerebral cortex, at 100 µM.
The species named for data set [11] is Rattus norvegicus. The settings on record: Sprague-Dawley, Cerebral cortex, at 1 mM.

Active and inactive are the calls of the source. No cut-off for these calls is given here.

`O=C(O)C1=CC(O)CC1` (racemic) [listing 1 of 2 here]: in the data set on MDCK [1], the permeability result is “impermeable”. Also, the permeability result in the data set on MDCK [2] was “impermeable”. The Kp at 0.5 h in data set [3] is 0.37. In [4], the IC50 is 73 nM and the pIC50 came to 7.14. Also, in data set [5], the Stability came out at 16 months. The compound further came in with a Ki in [6] of 160 nM.

Turning to `O=C(O)C1=CC(O)CC1` (racemic) [listing 2 of 2 here], the inhibition result in the data set filed under Rattus norvegicus [7] is “Dose-dependent effect”.

For `O=C(O)C1=CC(O)CC1` (stereo not given), the inhibition entry in the data set filed under Rattus norvegicus [7] is “Dose-dependent effect”.

As to `[3H]C1(O)C=C(C(=O)O)CC1` (stereo not given), the Stability entry in [8] and in data set [9] was “Stable” each time.

In the case of `COc1ccc(-c2ccc(=N)n(CCCC(=O)O)n2)cc1`, the inhibition result in the data set filed under Rattus norvegicus [10] was “Active”.

For `O=C(O)/C=C1\CCCc2ccccc2C1O` (stereo not given), the permeability entry with MDCK [1] and in the data set on MDCK [2] was “impermeable” each time. In addition, the Kp at 0.5 h in data set [3] came to 0.38. Further, the inhibition result in the data set filed under Rattus norvegicus [10] was “Active”.

On to `O=C(O)CCCO` [OXYBATE], for which, in the data set on MDCK [1], the permeability result is listed as “impermeable”. The permeability entry in the data set on MDCK [2] was “impermeable”. The Kp at 0.5 h in [3] came out at 0.2. Besides, in data set [4], the IC50 came to 1140 nM and the pIC50 was determined as 5.94. In addition, in the data set filed under Rattus norvegicus [7], the inhibition result is “Dose-dependent effect”.

For the compound `O=C([O-])C1=CC(O)CC1.[Na+]` (stereo not given), in [4], the half-inhibitory concentration (IC50) worked out at 116 nM and the negative-log IC50 (pIC50) was 6.93.

In the case of `NCC(CC(=O)O)c1ccc(Cl)cc1` (stereo not given), in the data set filed under Rattus norvegicus [11], the inhibition entry is “inactive”.

In general, IC50 refers to the concentration that inhibits the measured activity by half. Lower therefore signals greater potency in that assay. For orientation: pIC50 means the negative decadic logarithm of the IC50, by convention in mol/L. The term Ki denotes the equilibrium dissociation constant of an inhibitor or competing ligand from its target. A high value points to a looser hold on the target.
